Assay results taken from publication PMC9053608 (RSC Advances, 2020).
Marks after values point to notes of the source that are not given here. Ends that are not written are not given here.

Legend:
[1] = system: breast cancer cell line MDA-MB-468; assay: MTT cytotoxicity assay; assay type: cell-based, human; details: 37 °C, 5% FBS, mean ± SD (n = 3); for Cellular Viability (%), MDA-MB-468 cells, 2 h: peptide 200 μg mL−1, 2 h; for Cellular Viability (%), MDA-MB-468 cells, 24 h: peptide 200 μg mL−1, 24 h; for Cellular Viability (%), MDA-MB-468 cells, 48 h: peptide 200 μg mL−1, 48 h
Procedure, shortened: (§1)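 Cells (1 × 10^4 per well) adhered for 14 h at 37 °C in humidified 5% CO2. Medium was then replaced with equal volumes of supplemented RPMI (10%) and peptide solution (200–6.25 μg mL−1), giving 5% final FBS. After 2, 24 or 48 h, MTT (5 mg mL−1 stock) was added for 4 h at 37 °C. Formazan was dissolved in DMSO and read at A570; mean ± S.D., n = 3.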

[2] = system: S. aureus ATCC 25923; assay: Antibacterial activity, microdilution assay; assay type: cell-based; details: microdilution (CLSI), 96-well, 24 h at 37 °C, absorbance 620 nm, n = 2
Procedure, shortened: (§2)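 MIC by CLSI broth microdilution. Peptide solutions at 200, 100, 50, 25, 12.5 and 6.2 μg mL−1 were mixed 9:1 with bacterial inoculum (5 × 10^6 CFU mL−1). Plates were incubated 24 h at 37 °C and read at A620. […] Duplicate runs (n = 2).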

[3] = system: young human fibroblast primary cell culture; assay: MTT cytotoxicity assay; assay type: cell-based; details: 37 °C, 5% FBS, mean ± SD (n = 3); for Cellular Viability (%), Fibroblast cells, 2 h: peptide 200 μg mL−1, 2 h; for Cellular Viability (%), Fibroblast cells, 24 h: peptide 200 μg mL−1, 24 h; for Cellular Viability (%), Fibroblast cells, 48 h: peptide 200 μg mL−1, 48 h
Procedure, shortened: as §1

[4] = system: MDA-MB-468 cells; assay: Morphologic changes by phase-contrast microscopy; assay type: cell-based, human; details: phase-contrast microscopy 20×, peptide at 134,61 μM, 24 h
Procedure, shortened: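 MDA-MB-468 cells (ATCC HTB-132), 1 × 10^4 per well, were allowed to adhere for 14 h at 37 °C in 5% CO2. Medium was then replaced with supplemented RPMI plus test compound, giving 5% FBS final. Plates were incubated at 37 °C in 5% CO2, and cells were photographed before MTT addition. Untreated cells were recorded alongside.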

[5] = system: E. coli ATCC 25922; assay: Antibacterial activity, microdilution assay; assay type: cell-based; details: microdilution (CLSI), 96-well, 24 h at 37 °C, absorbance 620 nm, n = 2
Procedure, shortened: as §2

Substance | MIC, S. aureus ATCC 25923 [2] [µM] | MIC, E. coli ATCC 25922 [5] [µM] | Cellular Viability (%), MDA-MB-468 cells, 2 h [1] [%] | Cellular Viability (%), MDA-MB-468 cells, 24 h [1] [%] | Cellular Viability (%), MDA-MB-468 cells, 48 h [1] [%] | Cellular Viability (%), Fibroblast cells, 2 h [3] | Cellular Viability (%), Fibroblast cells, 24 h [3] | Cellular Viability (%), Fibroblast cells, 48 h [3] | morphological changes in MDA-MB-468 cells [4]
RWQWAWQWR-NH2 [Peptide A5] | 143 | – | 71 ± 8 | 62 ± 7 | 64 ± 4 | 99 ± 1 ^a % | 81 ± 1 ^b % | 82 ± 1 ^a % | morphological changes were observed, acquiring rounded forms
RWQWRAQWR-NH2 [Peptide A6] | – | 37 | 55 ± 6 | 49 ± 5 | 52 ± 5 | 100 ± 2 ^a % | 88 ± 2 ^a % | 79 ± 4 ^a % | significant morphological changes associated with the cytotoxic effect were not observed
RWQWRWQWA-NH2 [Peptide A9] | 143 | 143 | 64 ± 7 | 55 ± 6 | 65 ± 7 | 100 ± 4 ^a % | 98 ± 3 ^a % | 100 ± 3 ^a % | –

More lines, main results first:

MIC, S. aureus ATCC 25923 [2] [µM] | MIC, E. coli ATCC 25922 [5] [µM] | Substance | Cellular Viability (%), MDA-MB-468 cells, 2 h [1] [%] | Cellular Viability (%), MDA-MB-468 cells, 24 h [1] [%] | Cellular Viability (%), MDA-MB-468 cells, 48 h [1] [%] | Cellular Viability (%), Fibroblast cells, 2 h [3] | Cellular Viability (%), Fibroblast cells, 24 h [3] | Cellular Viability (%), Fibroblast cells, 48 h [3] | morphological changes in MDA-MB-468 cells [4]
146 | 146 | RAQWRWQWR-NH2 [Peptide A2] | 62 ± 4 | 63 ± 4 | 58 ± 6 | 100 ± 2 ^a % | 94 ± 2 ^a % | 87 ± 2 ^a % | significant morphological changes associated with the cytotoxic effect were not observed
140 | 18 | RWQWRWAWR-NH2 [Peptide A7] | 59 ± 6 | 57 ± 3 | 56 ± 1 | 96 ± 5 ^a % | 100 ± 1 ^a % | 79 ± 5 ^a % | morphological changes were observed, acquiring rounded forms
146 | 37 | RWQWRWQAR-NH2 [Peptide A8] | 69 ± 5 | 62 ± 5 | 61 ± 6 | 100 ± 1 ^a % | 94 ± 1 ^a % | 85 ± 4 ^a % | significant morphological changes associated with the cytotoxic effect were not observed
